Assay results reported in ChEMBL document CHEMBL1148687, “Identification of a novel 4-aminomethylpiperidine class of M3 muscarinic receptor antagonists and structural insight into their M3 selectivity” (J Med Chem, 2006).

Each compound was assayed against T1, Muscarinic acetylcholine receptor M3 (Homo sapiens, UniProt P20309) (assay: Inhibition of [3H]NMS binding to human cloned M3 receptor expressed in CHO cells at 1 uM).
Type: cell-based
Target sequence in this assay (P20309 whole entry, looked up): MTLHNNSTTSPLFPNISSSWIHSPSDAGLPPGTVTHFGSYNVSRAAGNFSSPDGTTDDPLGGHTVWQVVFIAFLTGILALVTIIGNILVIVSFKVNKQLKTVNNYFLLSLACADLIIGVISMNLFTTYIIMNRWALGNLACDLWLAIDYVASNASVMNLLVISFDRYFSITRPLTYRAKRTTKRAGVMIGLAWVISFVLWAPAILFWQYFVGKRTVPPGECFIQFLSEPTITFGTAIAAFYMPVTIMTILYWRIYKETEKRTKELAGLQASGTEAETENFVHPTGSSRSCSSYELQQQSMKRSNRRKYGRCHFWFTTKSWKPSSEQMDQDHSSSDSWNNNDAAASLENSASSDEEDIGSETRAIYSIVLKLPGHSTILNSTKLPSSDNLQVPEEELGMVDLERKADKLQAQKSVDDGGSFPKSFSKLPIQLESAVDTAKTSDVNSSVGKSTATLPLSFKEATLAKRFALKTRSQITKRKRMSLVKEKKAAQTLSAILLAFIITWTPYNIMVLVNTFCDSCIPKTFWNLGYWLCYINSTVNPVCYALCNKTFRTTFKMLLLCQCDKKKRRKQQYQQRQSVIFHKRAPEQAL

In order of falling inhibition:
1. O=C(NC[C@@H]1CCCNC1)[C@H]1CCCN1C(=O)[C@@H]1CCCN1C(=O)CC(c1ccccc1)(c1ccccc1)c1ccccc1  91%
2. O=C(NCCC1CCNCC1)[C@H]1CCCN1C(=O)[C@@H]1CCCN1C(=O)CC(c1ccccc1)(c1ccccc1)c1ccccc1  88%
3. O=C(NCC1CCNCC1)[C@H]1CCCN1C(=O)[C@@H]1CCCN1C(=O)CC(c1ccccc1)(c1ccccc1)c1ccccc1  82%
4. N[C@H]1CCCC[C@@H]1NC(=O)[C@H]1CCCN1C(=O)[C@@H]1CCCN1C(=O)CC(c1ccccc1)(c1ccccc1)c1ccccc1  80%
5. NC1CCCC(NC(=O)[C@H]2CCCN2C(=O)[C@@H]2CCCN2C(=O)CC(c2ccccc2)(c2ccccc2)c2ccccc2)C1 (some centres undefined)  59%
6. NCC1CCN(C(=O)[C@H]2CCCN2C(=O)[C@@H]2CCCN2C(=O)CC(c2ccccc2)(c2ccccc2)c2ccccc2)CC1  59%
7. N[C@@H]1CCCC[C@@H]1NC(=O)[C@H]1CCCN1C(=O)[C@@H]1CCCN1C(=O)CC(c1ccccc1)(c1ccccc1)c1ccccc1  40%
8. O=C(NCC1CCNC1)[C@H]1CCCN1C(=O)[C@@H]1CCCN1C(=O)CC(c1ccccc1)(c1ccccc1)c1ccccc1 (some centres undefined)  33%
9. NCC1CCCN(C(=O)[C@H]2CCCN2C(=O)[C@@H]2CCCN2C(=O)CC(c2ccccc2)(c2ccccc2)c2ccccc2)C1 (some centres undefined)  32%
10. O=C(NCC1CCCCN1)[C@H]1CCCN1C(=O)[C@@H]1CCCN1C(=O)CC(c1ccccc1)(c1ccccc1)c1ccccc1 (some centres undefined)  28%
11. NC1CCCN(C(=O)[C@H]2CCCN2C(=O)[C@@H]2CCCN2C(=O)CC(c2ccccc2)(c2ccccc2)c2ccccc2)C1 (some centres undefined)  22%
12. NCc1cccc(NC(=O)[C@H]2CCCN2C(=O)[C@@H]2CCCN2C(=O)CC(c2ccccc2)(c2ccccc2)c2ccccc2)c1  12%
13. O=C([C@H]1CCCN1C(=O)[C@@H]1CCCN1C(=O)CC(c1ccccc1)(c1ccccc1)c1ccccc1)N1CCNCC1  12%
14. O=C([C@H]1CCCN1C(=O)[C@@H]1CCCN1C(=O)CC(c1ccccc1)(c1ccccc1)c1ccccc1)N1CCCNC1  12%
15. Nc1ccccc1NC(=O)[C@H]1CCCN1C(=O)[C@@H]1CCCN1C(=O)CC(c1ccccc1)(c1ccccc1)c1ccccc1  11%
16. Nc1ccccc1CNC(=O)[C@H]1CCCN1C(=O)[C@@H]1CCCN1C(=O)CC(c1ccccc1)(c1ccccc1)c1ccccc1 (stereo in doubt; 46)  10%
17. NCc1ccc(NC(=O)[C@H]2CCCN2C(=O)[C@@H]2CCCN2C(=O)CC(c2ccccc2)(c2ccccc2)c2ccccc2)cc1  9%
18. Nc1ccc(NC(=O)[C@H]2CCCN2C(=O)[C@@H]2CCCN2C(=O)CC(c2ccccc2)(c2ccccc2)c2ccccc2)cc1  8%
19. NCC1CCN(C(=O)[C@H]2CCCN2C(=O)[C@@H]2CCCN2C(=O)CC(c2ccccc2)(c2ccccc2)c2ccccc2)C1 (some centres undefined)  7%
20. O=C([C@H]1CCCN1C(=O)[C@@H]1CCCN1C(=O)CC(c1ccccc1)(c1ccccc1)c1ccccc1)N1CCC2NCCC21 (some centres undefined)  7%
21. O=C([C@H]1CCCN1C(=O)[C@@H]1CCCN1C(=O)CC(c1ccccc1)(c1ccccc1)c1ccccc1)N1CC2CNCC2C1 (some centres undefined)  7%
22. Nc1cccc(CNC(=O)[C@H]2CCCN2C(=O)[C@@H]2CCCN2C(=O)CC(c2ccccc2)(c2ccccc2)c2ccccc2)c1  6%
23. Nc1ccc(CNC(=O)[C@H]2CCCN2C(=O)[C@@H]2CCCN2C(=O)CC(c2ccccc2)(c2ccccc2)c2ccccc2)cc1  6%
24. Nc1ccccc1CNC(=O)[C@H]1CCCN1C(=O)[C@@H]1CCCN1C(=O)CC(c1ccccc1)(c1ccccc1)c1ccccc1 (stereo in doubt; 45)  5%
25. NCC1CCCCN1C(=O)[C@H]1CCCN1C(=O)[C@@H]1CCCN1C(=O)CC(c1ccccc1)(c1ccccc1)c1ccccc1 (some centres undefined)  5%
26. O=C(NC1CCNCC1)[C@H]1CCCN1C(=O)[C@@H]1CCCN1C(=O)CC(c1ccccc1)(c1ccccc1)c1ccccc1  4%
27. NCCCNC(=O)[C@H]1CCCN1C(=O)[C@@H]1CCCN1C(=O)CC(c1ccccc1)(c1ccccc1)c1ccccc1  2%
28. Nc1cccc(NC(=O)[C@H]2CCCN2C(=O)[C@@H]2CCCN2C(=O)CC(c2ccccc2)(c2ccccc2)c2ccccc2)c1  0%
29. NC1CCN(C(=O)[C@H]2CCCN2C(=O)[C@@H]2CCCN2C(=O)CC(c2ccccc2)(c2ccccc2)c2ccccc2)C1 (some centres undefined)  0%
30. O=C([C@H]1CCCN1C(=O)[C@@H]1CCCN1C(=O)CC(c1ccccc1)(c1ccccc1)c1ccccc1)N1CCCNCC1  -2%
31. NCCNC(=O)[C@H]1CCCN1C(=O)[C@@H]1CCCN1C(=O)CC(c1ccccc1)(c1ccccc1)c1ccccc1  -4%
32. O=C(NC1CCNC1)[C@H]1CCCN1C(=O)[C@@H]1CCCN1C(=O)CC(c1ccccc1)(c1ccccc1)c1ccccc1 (some centres undefined)  -4%
33. NC1CCC(NC(=O)[C@H]2CCCN2C(=O)[C@@H]2CCCN2C(=O)CC(c2ccccc2)(c2ccccc2)c2ccccc2)CC1 (some centres undefined)  -7%

The compounds below were run against T1, Muscarinic acetylcholine receptor M3 (assay: Inhibition of [3H]NMS binding to human cloned M3 receptor expressed in CHO cells).
Type: cell-based
How it was run: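 Competition against specific [3H]-NMS binding on membranes of CHO cells expressing cloned human receptor subtypes. Assay buffer 50 mM Tris-HCl, 10 mM MgCl2, 1 mM EDTA, pH 7.4, highest final concentration 10 µM.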
Target sequence in this assay (P20309 whole entry): as the sequence (P20309 whole entry, looked up) above

In order of rising Ki:
1. O=C(NC[C@@H]1CCCNC1)[C@H]1CCCN1C(=O)[C@@H]1CCCN1C(=O)CC(c1ccccc1)(c1ccccc1)c1ccccc1  23 nM
2. O=C(NCCC1CCNCC1)[C@H]1CCCN1C(=O)[C@@H]1CCCN1C(=O)CC(c1ccccc1)(c1ccccc1)c1ccccc1  29 nM
3. N[C@H]1CCCC[C@@H]1NC(=O)[C@H]1CCCN1C(=O)[C@@H]1CCCN1C(=O)CC(c1ccccc1)(c1ccccc1)c1ccccc1  48 nM
4. O=C(NCC1CCNCC1)[C@H]1CCCN1C(=O)[C@@H]1CCCN1C(=O)CC(c1ccccc1)(c1ccccc1)c1ccccc1  49 nM
5. NCC1CCN(C(=O)[C@H]2CCCN2C(=O)[C@@H]2CCCN2C(=O)CC(c2ccccc2)(c2ccccc2)c2ccccc2)CC1  150 nM
6. NC1CCCC(NC(=O)[C@H]2CCCN2C(=O)[C@@H]2CCCN2C(=O)CC(c2ccccc2)(c2ccccc2)c2ccccc2)C1 (some centres undefined)  170 nM
